In ChEMBL document CHEMBL1126023, “Synthesis, antinociceptive activity, and opioid receptor profiles of substituted trans-3-(decahydro- and octahydro-4a-isoquinolinyl)phenols” (J Med Chem, 1992):

Columns and labels:
Mus musculus = experiment: Effective dose for the inhibition of acetylcholine induced mouse abdominal contriction was determined in vivo; type: functional; details: Abdomen
Outline: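 Mouse abdominal constriction induced by acetylcholine. Compounds given sc in saline vehicle. ED50 reported in mg/kg sc, with 95% confidence limits, or both values where only two determinations were made.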

Oryctolagus cuniculus [1] = species on record: Oryctolagus cuniculus; experiment: In vitro antagonist affinity constant was measured on rabbit vas deferens; type: functional
[2] = biological target: Opioid receptors; mu/kappa/delta; experiment: (§1) In vitro inhibitory activity against opioid receptor in Guinea pig ileum; type: tissue-based, Cavia porcellus
[3] = biological target: Mu-type opioid receptor (Cavia porcellus) (UniProt P97266); experiment: Dose ratio IC50 after beta-FNA (10e-6 M) 30 min pretreatment on guinea pig ileum and IC50 before beta-FNA treatment against opioid receptor mu in guinea pig ileum; type: tissue-based
Mu-type opioid receptor (Cavia porcellus), sequence (P97266 whole entry): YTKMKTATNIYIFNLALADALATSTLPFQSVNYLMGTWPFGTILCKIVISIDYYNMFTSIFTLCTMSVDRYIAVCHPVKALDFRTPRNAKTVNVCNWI

[4] = as §1; type: functional, tissue-based
Oryctolagus cuniculus [5] = species on record: Oryctolagus cuniculus; experiment: In vitro antagonist affinity constant was measured on rabbit vas deferens AT 10e-6 M concentration; type: functional

| Structure (SMILES) | ED50 (Mus musculus) [mg/kg] | pKB (Oryctolagus cuniculus [1]) | IC50 [2] [nM] | Dose ratio [3] | IC50 [4] [nM] | IC50 (Oryctolagus cuniculus [1]) [nM] | inhibition at 1 µM (Oryctolagus cuniculus [5]) [%] |
| --- | --- | --- | --- | --- | --- | --- | --- |
| C=C1CCC2(c3cccc(O)c3)CCN(CC3CCC3)C[C@@H]2C1 (some centres not stated) | 1.06 | 5.3 | – | – | – | – | – |
| C=C1CCC2(c3cccc(O)c3)CCN(CC3CC3)C[C@@H]2C1 (some centres not stated) | 1.3 | 5.8 | – | – | – | – | – |
| C=C1CC[C@H]2CN(CC3CCC3)CCC2(c2cccc(O)c2)C1 (some centres not stated) | 0.23 | 5.3 | – | – | – | – | – |
| C=C1CC[C@H]2CN(C)CCC2(c2cccc(O)c2)C1 (some centres not stated) | 0.18 | 5.9 | 60 | 22 | – | – | – |
| CN1CC[C@]23c4c5ccc(O)c4O[C@H]2[C@@H](O)C=C[C@H]3[C@H]1C5 [MORPHINE] | 0.47 | – | – | – | – | – | – |
| CC[C@@]12CCN(CC3CC3)C(C(=O)c3ccc(O)cc31)[C@@H]2C [ETHYLKETOCYCLAZOCINE] | 0.08 | – | – | – | 0.5 | – | – |
| Oc1cccc(C23CC=CC[C@H]2CN(CC2CCC2)CC3)c1 (some centres not stated) | 0.39 | 5.7 | 60 | 14.7 | – | – | – |
| Oc1cccc(C23CC=CC[C@H]2CN(CC2CC2)CC3)c1 (some centres not stated) | 0.53 | – | 90 | 2.3 | – | – | – |
| C=C1C[C@@H](C)[C@H]2CN(CC3CC3)CCC2(c2cccc(O)c2)C1 (some centres not stated) | 0.05 | – | – | – | – | 28000 | – |
| O=C1CCC2(c3cccc(O)c3)CCN(CC3CC3)C[C@@H]2C1 (some centres not stated) | > 10 | – | – | – | – | – | – |
| C=CCN1CCC2(c3cccc(O)c3)CC=CC[C@H]2C1 (some centres not stated) | 1.91 | 5.6 | – | – | – | – | – |
| C=CCN1CCC2(c3cccc(O)c3)CC(=C)CC[C@H]2C1 (some centres not stated) | 0.55 | 5.5 | 140 | 3.3 | – | – | – |
| C=C1C[C@H](C)[C@H]2CN(CC3CC3)CCC2(c2cccc(O)c2)C1 (some centres not stated) | 3.3 | 4.8 | – | – | – | – | – |
| C=C1CC[C@H]2CN(CC3CC3)CCC2(c2cccc(O)c2)C1 (some centres not stated) | 0.17 | 6.3 | 15 | 1.7 | – | – | – |
| Oc1cccc(C23C=C[C@H](O)C[C@H]2CN(CC2CC2)CC3)c1 (some centres not stated) | > 10 | 5.6 | – | – | – | – | – |
| Oc1cccc(C23CCCC[C@H]2CN(CC2CC2)CC3)c1 (some centres not stated) | 1.09 | – | 150 | 2.8 | – | – | 24 |
| Oc1cccc(C23CC[C@H](O)C[C@H]2CN(CC2CCC2)CC3)c1 (some centres not stated) | > 10 | – | – | – | – | – | – |
| CN1CCC2(c3cccc(O)c3)CC=CC[C@H]2C1 (some centres not stated) | 0.5 | 5.4 | 130 | > 30 | – | – | – |
| O=C1CC[C@H]2CN(CC3CC3)CCC2(c2cccc(O)c2)C1 (some centres not stated) | 1.6 | 6.1 | 120 | 1.4 | – | – | – |
| Oc1cccc(C23CC[C@H](O)C[C@H]2CN(CC2CC2)CC3)c1 (some centres not stated) | > 10 | – | – | – | – | – | – |
| O=C1CCC2(c3cccc(O)c3)CCN(CC3CCC3)C[C@@H]2C1 (some centres not stated) | > 10 | – | – | – | – | – | – |
